Assays:
[1] = Percutaneous permeability through human SCE membrane in Franz diffusion cell after 12 hrs by UV-Vis spectrophotometry relative to hydroxytyrosol; type: ADME
Outline: (§1)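 Franz cells (0.75 cm² area, 4.75 mL receptor) with human stratum corneum/viable epidermis from fresh abdominal surgical skin, used within 24 h of removal. Non-occlusive, 36 ± 1 °C. Receptor sampled hourly up to 12 h, each sample replaced with fresh phase. UV-vis at each compound's λmax against calibration (0.5–25 μg/mL in EtOH). At least three cells, triplicate, mean ± SD.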

[2] = Octanol-water partition coefficient, log Kow of the compound by HPLC analysis; type: physicochemical; details: read-out: log KOW
Outline: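 Reversed-phase HPLC method for log Kow, calibrated with reference standards of known log Kow. Naphthalene (log Kow 3.3) was the most lipophilic standard. Compounds too lipophilic to be resolved were assigned a log Kow above 3.3.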

[3] = Percutaneous permeability through human SCE membrane in Franz diffusion cell after 12 hrs by UV-Vis spectrophotometry; type: ADME; outline: as §1

| SMILES | fold change (FC) [1] | logP [2] | permeability [3] [%] |
| --- | --- | --- | --- |
| CCCCC/C=C\C/C=C\CCCCCCCC(=O)OCCc1ccc(O)c(O)c1 | 2.2 | > 3.3 | 60.52 |
| OCCc1ccc(O)c(O)c1 [HYDROXYTYROSOL] |  | 0.809 |  |
| CCCC(=O)OCCc1ccc(O)c(O)c1 [HYDROXYTYROSOL BUTANOATE] | 1.8 | 1.64 |  |
| CCCCCCCC/C=C/CCCCCCCC(=O)OCCc1ccc(O)c(O)c1 |  | > 3.3 |  |

Other lines, results leading:

| fold change (FC) [1] | logP [2] | permeability [3] [%] | SMILES |
| --- | --- | --- | --- |
| 2.2 | > 3.3 | 64.18 | CCCCCCCCCC(=O)OCCc1ccc(O)c(O)c1 [HYDROXYTYROSOL DECANOATE] |
| 3.6 | > 3.3 |  | CCCCCCCC/C=C\CCCCCCCC(=O)OCCc1ccc(O)c(O)c1 |
| 1.7 | > 3.3 |  | CCCCCCCCCCCCCCCCCC(=O)OCCc1ccc(O)c(O)c1 [HYDROXYTYROSOL STERATE] |
| 1.7 | > 3.3 |  | CCCCCCCCCCCCCCCC(=O)OCCc1ccc(O)c(O)c1 [HYDROXYTYROSOL PALMITATE] |

Reference: ChEMBL document CHEMBL1949600, “Lipophilic hydroxytyrosol esters: fatty acid conjugates for potential topical administration” (J Nat Prod, 2011)
